Series [1] deals with Tyrosine-protein kinase CSK (Homo sapiens, UniProt P41240). The series can be described thus: Inhibition of CSK in human HeLa cells lysate at 2 uM pre incubated for 15 mins followed by ADP acyl phosphate probe addition and measured after 10 mins by LC-MS/MS analysis relative to control. It counts as subcellular. The note with it: time 25.0 min.
Series [2] concerns the target Ribosomal protein S6 kinase alpha-3 (Homo sapiens, UniProt P51812). The series can be described thus: Inhibition of RSK2 domain 2 in human HeLa cells lysate at 50 uM pre incubated for 15 mins followed by ATP acyl phosphate probe addition and measured after 10 mins by LC-MS/MS analysis relative to control. It counts as subcellular. The note with it: time 25.0 min.
Series [3] addresses Casein kinase I isoform alpha (Homo sapiens, UniProt P48729). Nature of the series: Inhibition of CK1alpha in human HeLa cells lysate at 50 uM pre incubated for 15 mins followed by ATP acyl phosphate probe addition and measured after 10 mins by LC-MS/MS analysis relative to control. In kind it is subcellular. Particulars: time 25.0 min.
Series [4] concerns the target Calcium/calmodulin-dependent protein kinase type II subunit delta (Homo sapiens, UniProt Q13557). The series can be described thus: Inhibition of CamK2d in human HeLa cells lysate at 2 uM pre incubated for 15 mins followed by ADP acyl phosphate probe addition and measured after 10 mins by LC-MS/MS analysis relative to control. It counts as subcellular. Particulars: time 25.0 min.

Series [5] is described as follows: Inhibition of CK1g1/g2/g3 in human HeLa cells lysate pre incubated for 15 mins followed by ADP acyl phosphate probe addition and measured after 10 mins by LC-MS/MS analysis. In kind it is subcellular.
Series [6] has as its target T1, EKC/KEOPS complex subunit TP53RK (Homo sapiens) (UniProt Q96S44).
T1 sequence (whole entry): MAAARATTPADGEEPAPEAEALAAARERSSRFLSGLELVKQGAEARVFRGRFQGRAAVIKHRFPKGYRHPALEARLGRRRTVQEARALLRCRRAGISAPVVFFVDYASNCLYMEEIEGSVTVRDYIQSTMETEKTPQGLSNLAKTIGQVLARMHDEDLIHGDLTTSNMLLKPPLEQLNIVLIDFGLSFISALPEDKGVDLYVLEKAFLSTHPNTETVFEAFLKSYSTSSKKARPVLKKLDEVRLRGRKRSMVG
The series can be described thus: Inhibition of PRPK in human HeLa cells lysate at 50 uM pre incubated for 15 mins followed by ADP acyl phosphate probe addition and measured after 10 mins by LC-MS/MS analysis relative to control. In kind it is subcellular. Particulars: time 25.0 min.

Series [7] has as its target Calcium/calmodulin-dependent protein kinase type II subunit gamma (Homo sapiens, UniProt Q13555). The series can be described thus: Inhibition of CAMK2g in human HeLa cells lysate at 2 uM pre incubated for 15 mins followed by ATP acyl phosphate probe addition and measured after 10 mins by LC-MS/MS analysis relative to control. In kind it is subcellular. The note with it: time 25.0 min. Summed up:
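KiNativ-type profiling in HeLa lysate (5 mg/mL total protein). Lysate preincubated 15 min with inhibitor at 50, 10, 2, 0.8 or 0 μM, then ATP or ADP acylphosphate probe added (5 μM final) for 10 min. Reaction stopped with urea and analysed by targeted MS, using up to four fragment ions per kinase peptide-probe conjugate. % inhibition calculated against untreated lysate. Duplicate reactions.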

Series [8] can be described thus: Plasma concentration in C57Bl/6 mouse at 50 mg/kg, ip administered for 8 day and measured 8 hr post last dose by LC-MS/MS analysis. In kind it is ADME, organism-based.
Series [9] deals with Acylglycerol kinase, mitochondrial (Homo sapiens, UniProt Q53H12). Nature of the series: Inhibition of AGK in human HeLa cells lysate pre incubated for 15 mins followed by ATP acyl phosphate probe addition and measured after 10 mins by LC-MS/MS analysis. In kind it is subcellular. In outline:
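HeLa cell lysates (5 mg/mL total protein) were preincubated with inhibitor at 0, 0.8, 2, 10 or 50 μM for 15 min. ATP or ADP acylphosphate probe was then added (5 μM final) for 10 min, and reactions were stopped with urea. Up to four fragment ions per kinase probe-peptide were quantified by targeted MS. % inhibition was taken relative to untreated lysate. Run in duplicate.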

The nature of series [10]: Toxicity in C57Bl/6 mouse assessed as effect on amylase level at 50 mg/kg, ip for 14 days (reference value: 1027 U/L). It counts as organism-based. Particulars: in vivo, 336 h, time 14 day.
The target in series [11] is Cyclin-dependent kinase 11B (Homo sapiens, UniProt P21127). Nature of the series: Inhibition of PITSLRE in human HeLa cells lysate pre incubated for 15 mins followed by ATP acyl phosphate probe addition and measured after 10 mins by LC-MS/MS analysis. In kind it is subcellular.
Series [12] has as its target T2, Interleukin-1 receptor-associated kinase 4 (Homo sapiens) (UniProt Q9NWZ3).
T2 sequence (whole entry): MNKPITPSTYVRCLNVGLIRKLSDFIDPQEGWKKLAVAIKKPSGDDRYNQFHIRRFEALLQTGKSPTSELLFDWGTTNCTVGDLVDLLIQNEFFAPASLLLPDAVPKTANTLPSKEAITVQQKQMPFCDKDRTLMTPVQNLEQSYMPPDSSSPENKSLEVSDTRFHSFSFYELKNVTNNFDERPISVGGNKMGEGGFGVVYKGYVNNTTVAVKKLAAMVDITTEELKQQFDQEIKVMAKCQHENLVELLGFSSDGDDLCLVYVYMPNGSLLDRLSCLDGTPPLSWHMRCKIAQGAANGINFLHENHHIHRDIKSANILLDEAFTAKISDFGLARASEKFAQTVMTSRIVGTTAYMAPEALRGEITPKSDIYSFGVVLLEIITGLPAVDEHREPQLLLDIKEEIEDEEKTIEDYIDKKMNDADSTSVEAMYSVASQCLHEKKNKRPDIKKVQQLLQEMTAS
The series can be described thus: Inhibition of IRAK4 in human HeLa cells lysate at 2 uM pre incubated for 15 mins followed by ATP acyl phosphate probe addition and measured after 10 mins by LC-MS/MS analysis relative to control. The note with it: time 25.0 min. It counts as subcellular.

The target in series [13] is Mitogen-activated protein kinase kinase kinase 20 (Homo sapiens, UniProt Q9NYL2). Nature of the series: Inhibition of ZAK in human HeLa cells lysate at 50 uM pre incubated for 15 mins followed by ATP acyl phosphate probe addition and measured after 10 mins by LC-MS/MS analysis relative to control. It counts as subcellular. Particulars: time 25.0 min.
Another series deals with Ephrin type-A receptor 2 (Homo sapiens, UniProt P29317). Nature of the series: Inhibition of EphA2 in human HeLa cells lysate pre incubated for 15 mins followed by ATP acyl phosphate probe addition and measured after 10 mins by LC-MS/MS analysis. It counts as subcellular.
Series [14] is described as follows: Inhibition of MST4/YSK1 in human HeLa cells lysate at 2 uM pre incubated for 15 mins followed by ADP acyl phosphate probe addition and measured after 10 mins by LC-MS/MS analysis relative to control. Particulars: 25 min, condition cancer.
Series [15] in a line: Tmax in Sprague-Dawley rat at 2 mg/kg, po measured up to 8 hrs by LC-MS/MS analysis. It counts as ADME, organism-based. The note with it: in vivo.
A short description of series [16]: Inhibition of HGK/MINK/TNIK in human HeLa cells lysate at 2 uM pre incubated for 15 mins followed by ATP acyl phosphate probe addition and measured after 10 mins by LC-MS/MS analysis relative to control. The note with it: 25 min, condition cancer.
A short description of series [17]: Inhibition of MSK1/2 in human HeLa cells lysate at 10 uM pre incubated for 15 mins followed by ADP acyl phosphate probe addition and measured after 10 mins by LC-MS/MS analysis relative to control. Particulars: 25 min, condition cancer.
Series [18] concerns the target Mitogen-activated protein kinase 3 (Homo sapiens, UniProt P27361). Nature of the series: Inhibition of ERK1 in human HeLa cells lysate at 2 uM pre incubated for 15 mins followed by ADP acyl phosphate probe addition and measured after 10 mins by LC-MS/MS analysis relative to control. The note with it: time 25.0 min. It counts as subcellular.

Tyrosine-protein kinase CSK, sequence (P41240 2-450 limits assumed): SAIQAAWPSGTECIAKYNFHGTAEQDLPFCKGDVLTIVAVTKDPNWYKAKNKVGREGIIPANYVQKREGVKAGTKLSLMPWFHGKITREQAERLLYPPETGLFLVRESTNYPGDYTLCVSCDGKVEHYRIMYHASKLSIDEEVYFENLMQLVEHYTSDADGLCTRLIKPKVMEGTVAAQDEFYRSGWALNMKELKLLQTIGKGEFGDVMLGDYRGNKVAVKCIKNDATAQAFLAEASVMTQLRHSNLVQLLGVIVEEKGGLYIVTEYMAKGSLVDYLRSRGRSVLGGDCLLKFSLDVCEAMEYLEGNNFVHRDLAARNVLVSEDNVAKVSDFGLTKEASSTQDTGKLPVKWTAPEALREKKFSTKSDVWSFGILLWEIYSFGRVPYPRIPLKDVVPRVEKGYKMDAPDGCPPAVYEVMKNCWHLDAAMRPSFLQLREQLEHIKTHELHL
Mitogen-activated protein kinase kinase kinase 20, sequence (Q9NYL2 2-800 limits assumed): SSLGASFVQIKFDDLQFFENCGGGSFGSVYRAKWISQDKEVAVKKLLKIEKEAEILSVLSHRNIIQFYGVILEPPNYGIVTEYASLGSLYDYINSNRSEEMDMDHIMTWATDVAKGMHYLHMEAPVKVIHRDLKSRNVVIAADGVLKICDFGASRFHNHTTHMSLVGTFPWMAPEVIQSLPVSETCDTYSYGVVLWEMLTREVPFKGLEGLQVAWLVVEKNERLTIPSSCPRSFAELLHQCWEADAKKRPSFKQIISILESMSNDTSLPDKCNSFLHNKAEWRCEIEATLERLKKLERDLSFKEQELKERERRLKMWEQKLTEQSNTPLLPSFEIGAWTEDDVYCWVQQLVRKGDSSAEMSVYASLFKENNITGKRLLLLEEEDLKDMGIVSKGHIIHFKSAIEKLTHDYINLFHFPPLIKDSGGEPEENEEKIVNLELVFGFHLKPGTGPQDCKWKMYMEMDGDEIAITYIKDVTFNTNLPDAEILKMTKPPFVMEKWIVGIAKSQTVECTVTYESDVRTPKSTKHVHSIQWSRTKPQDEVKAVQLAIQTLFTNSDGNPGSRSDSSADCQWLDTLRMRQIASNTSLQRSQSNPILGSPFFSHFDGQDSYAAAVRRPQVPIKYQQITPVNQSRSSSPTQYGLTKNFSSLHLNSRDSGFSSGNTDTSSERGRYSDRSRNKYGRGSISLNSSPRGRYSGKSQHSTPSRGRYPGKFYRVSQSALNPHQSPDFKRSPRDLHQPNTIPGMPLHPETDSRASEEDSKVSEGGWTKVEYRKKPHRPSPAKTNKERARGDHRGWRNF
Calcium/calmodulin-dependent protein kinase type II subunit delta, sequence (Q13557 whole entry): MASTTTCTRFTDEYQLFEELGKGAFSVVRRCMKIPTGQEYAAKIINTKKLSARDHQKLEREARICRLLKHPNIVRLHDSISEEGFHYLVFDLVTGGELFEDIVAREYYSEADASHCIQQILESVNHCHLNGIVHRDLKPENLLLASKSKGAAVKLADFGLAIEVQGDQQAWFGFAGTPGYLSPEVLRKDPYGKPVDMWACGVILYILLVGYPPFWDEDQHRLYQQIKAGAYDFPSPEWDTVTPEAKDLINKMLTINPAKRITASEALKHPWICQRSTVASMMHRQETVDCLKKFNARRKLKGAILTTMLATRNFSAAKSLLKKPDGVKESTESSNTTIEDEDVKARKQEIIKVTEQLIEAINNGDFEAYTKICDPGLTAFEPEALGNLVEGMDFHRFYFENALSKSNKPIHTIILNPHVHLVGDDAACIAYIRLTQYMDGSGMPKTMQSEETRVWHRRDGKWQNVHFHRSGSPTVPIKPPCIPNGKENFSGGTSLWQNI
Mitogen-activated protein kinase 3, sequence (P27361 whole entry): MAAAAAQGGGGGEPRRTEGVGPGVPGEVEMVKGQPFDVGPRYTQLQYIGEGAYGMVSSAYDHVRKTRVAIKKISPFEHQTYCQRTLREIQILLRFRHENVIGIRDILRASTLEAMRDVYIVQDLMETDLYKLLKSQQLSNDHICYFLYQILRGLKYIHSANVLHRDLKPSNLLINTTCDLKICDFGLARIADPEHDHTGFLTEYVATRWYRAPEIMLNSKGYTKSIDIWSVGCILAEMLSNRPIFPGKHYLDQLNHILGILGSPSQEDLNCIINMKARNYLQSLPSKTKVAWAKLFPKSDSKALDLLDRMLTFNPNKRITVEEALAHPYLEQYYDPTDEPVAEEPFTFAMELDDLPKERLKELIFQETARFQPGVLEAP
Acylglycerol kinase, mitochondrial, sequence (Q53H12 whole entry, the tested form may be a part): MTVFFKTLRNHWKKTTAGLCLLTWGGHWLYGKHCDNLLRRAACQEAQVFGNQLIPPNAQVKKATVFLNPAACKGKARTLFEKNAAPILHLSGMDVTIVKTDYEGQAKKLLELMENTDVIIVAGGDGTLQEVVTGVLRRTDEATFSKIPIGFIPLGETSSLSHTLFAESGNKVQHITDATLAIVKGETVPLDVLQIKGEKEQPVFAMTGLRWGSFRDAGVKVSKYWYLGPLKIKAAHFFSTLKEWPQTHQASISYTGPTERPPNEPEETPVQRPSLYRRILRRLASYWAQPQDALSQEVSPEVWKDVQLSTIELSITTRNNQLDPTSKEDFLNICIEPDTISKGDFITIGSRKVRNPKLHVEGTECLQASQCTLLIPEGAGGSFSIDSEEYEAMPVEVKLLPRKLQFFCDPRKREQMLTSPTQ
Casein kinase I isoform alpha, sequence (P48729 2-337 limits assumed): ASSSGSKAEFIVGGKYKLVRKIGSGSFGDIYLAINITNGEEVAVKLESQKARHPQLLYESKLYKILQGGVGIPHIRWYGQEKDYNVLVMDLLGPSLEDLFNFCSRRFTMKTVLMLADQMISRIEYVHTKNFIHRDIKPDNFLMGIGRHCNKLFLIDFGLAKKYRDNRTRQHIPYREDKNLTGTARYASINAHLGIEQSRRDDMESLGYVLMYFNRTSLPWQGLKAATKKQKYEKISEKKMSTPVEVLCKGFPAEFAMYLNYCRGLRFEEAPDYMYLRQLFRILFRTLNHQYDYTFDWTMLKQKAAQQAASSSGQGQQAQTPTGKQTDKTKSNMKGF
Calcium/calmodulin-dependent protein kinase type II subunit gamma, sequence (Q13555 whole entry, the tested form may be a part): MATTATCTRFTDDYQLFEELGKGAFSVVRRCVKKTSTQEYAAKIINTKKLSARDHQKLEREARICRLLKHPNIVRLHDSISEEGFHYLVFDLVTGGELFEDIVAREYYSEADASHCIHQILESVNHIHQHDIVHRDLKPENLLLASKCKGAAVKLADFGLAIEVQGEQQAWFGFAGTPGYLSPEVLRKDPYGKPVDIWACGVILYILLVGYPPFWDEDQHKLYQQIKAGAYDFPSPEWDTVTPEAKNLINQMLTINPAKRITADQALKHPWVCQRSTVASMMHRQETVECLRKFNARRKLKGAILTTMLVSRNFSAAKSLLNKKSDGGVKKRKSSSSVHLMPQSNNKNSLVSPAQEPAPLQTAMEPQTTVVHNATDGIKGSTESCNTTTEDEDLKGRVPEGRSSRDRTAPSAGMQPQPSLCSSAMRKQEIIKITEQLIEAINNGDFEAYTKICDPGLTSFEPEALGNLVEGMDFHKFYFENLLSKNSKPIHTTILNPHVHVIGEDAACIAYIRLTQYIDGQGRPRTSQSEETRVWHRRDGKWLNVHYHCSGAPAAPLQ
Ribosomal protein S6 kinase alpha-3, sequence (P51812 whole entry, the tested form may be a part, canonical isoform): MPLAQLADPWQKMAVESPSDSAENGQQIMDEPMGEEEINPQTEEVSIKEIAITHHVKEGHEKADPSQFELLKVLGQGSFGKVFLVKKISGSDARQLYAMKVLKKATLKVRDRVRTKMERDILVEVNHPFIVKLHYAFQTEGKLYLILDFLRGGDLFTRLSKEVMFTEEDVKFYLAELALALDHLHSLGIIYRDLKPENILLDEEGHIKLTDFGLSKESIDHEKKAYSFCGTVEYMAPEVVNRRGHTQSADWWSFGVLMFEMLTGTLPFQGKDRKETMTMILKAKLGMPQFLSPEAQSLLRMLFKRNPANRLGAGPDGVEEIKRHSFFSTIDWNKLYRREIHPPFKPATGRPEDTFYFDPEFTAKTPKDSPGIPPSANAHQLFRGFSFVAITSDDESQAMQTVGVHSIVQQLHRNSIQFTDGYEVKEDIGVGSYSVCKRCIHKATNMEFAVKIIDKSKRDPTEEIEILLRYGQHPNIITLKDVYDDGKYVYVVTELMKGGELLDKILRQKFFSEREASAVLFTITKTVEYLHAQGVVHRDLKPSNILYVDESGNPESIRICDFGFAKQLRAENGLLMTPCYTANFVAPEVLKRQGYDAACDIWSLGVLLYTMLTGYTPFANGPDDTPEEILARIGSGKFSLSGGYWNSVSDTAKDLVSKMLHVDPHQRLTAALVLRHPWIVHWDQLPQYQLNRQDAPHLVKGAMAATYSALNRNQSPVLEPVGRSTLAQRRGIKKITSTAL
Cyclin-dependent kinase 11B, sequence (P21127 whole entry): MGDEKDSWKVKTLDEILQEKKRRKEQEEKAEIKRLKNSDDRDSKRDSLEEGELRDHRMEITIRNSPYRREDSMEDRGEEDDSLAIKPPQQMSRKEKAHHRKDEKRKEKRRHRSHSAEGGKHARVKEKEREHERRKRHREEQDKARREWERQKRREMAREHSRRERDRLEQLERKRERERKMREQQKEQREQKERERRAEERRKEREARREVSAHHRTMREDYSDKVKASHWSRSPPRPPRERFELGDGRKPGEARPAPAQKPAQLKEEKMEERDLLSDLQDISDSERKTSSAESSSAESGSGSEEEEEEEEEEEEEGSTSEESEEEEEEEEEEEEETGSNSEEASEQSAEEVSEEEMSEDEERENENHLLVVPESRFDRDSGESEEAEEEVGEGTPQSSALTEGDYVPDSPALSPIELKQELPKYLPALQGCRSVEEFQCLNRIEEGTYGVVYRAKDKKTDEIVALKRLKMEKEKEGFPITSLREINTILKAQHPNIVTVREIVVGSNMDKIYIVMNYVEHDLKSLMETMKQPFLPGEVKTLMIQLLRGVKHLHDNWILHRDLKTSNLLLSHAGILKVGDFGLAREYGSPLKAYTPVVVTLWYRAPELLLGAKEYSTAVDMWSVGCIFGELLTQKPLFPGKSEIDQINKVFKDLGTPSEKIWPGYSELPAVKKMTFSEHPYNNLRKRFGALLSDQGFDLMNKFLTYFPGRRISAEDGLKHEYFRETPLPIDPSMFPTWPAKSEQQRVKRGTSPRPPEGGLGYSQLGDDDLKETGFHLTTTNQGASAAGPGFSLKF

`CCOc1cc(N2CCC(O)CC2)ccc1Nc1ncc2c(n1)N(C)c1ccccc1C(=O)N2C`: the inhibition in series [1] was 11.6%; in [2], 47.7%; in [3], 0.1%; in series [4] it was -6.5%; in [6] it was 15.7%; in series [7], 3%. The inhibition worked out at 6.7% in series [12], 33.3% in series [13] and 16.2% in [18]. Also, the IC50 (in series [5]; in [9]; in series [11]; at Ephrin type-A receptor 2) was greater than 50 µM in each case. The compound also displayed a concentration at 192 h in [8] of 12.8 µM. Further, in series [10], the Activity was found to be 664 U/L. Further, the inhibition at 2 µM is 11.3% in series [14] and -5.2% in [16]. The Tmax in series [15] stood at 30 min. The inhibition at 10 µM in [17] was 37.4%.

In general, inhibition refers to the relative decrease from the control value, in per cent. What is called IC50 is the midpoint of a concentration-inhibition curve. A lower IC50 goes with higher potency. By Tmax is commonly meant the time at which the peak concentration occurs.

The record behind these values is ChEMBL document CHEMBL5661979, “Pharmacological inhibition of BMK1 suppresses tumor growth through promyelocytic leukemia protein” (Cancer Cell, 2010).
